Data set [1] can be described thus: folding enthalpy; higher = less favourable; fluorescence melt of hairpins on a sequencing array, two-state fit. Conditions: sodium 0.088 M. The procedure, abridged:
(§1)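 Bootstrapped two-state fits yielded melting temperature and folding enthalpy for library hairpins. Cy3 fluorescence, with annealed Cy3 and quencher oligos, was imaged on a sequenced MiSeq flow cell in 50 mM Na-HEPES pH 8.0, 25 mM NaCl in 2.5 °C steps up to 60 °C, and normalised to pre-quench Cy3 and to control constructs. Four replicates were combined by inverse variance, and fitted temperatures were raised by 9.35 °C to match UV melts.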

Data set [2] is described as follows: melting temperature; fluorescence melt of hairpins on a sequencing array, two-state fit, raised by 9.35 °C to match UV melts. The following applies: sodium 0.088 M. In short, it runs like this:
as §1

Data on 74 sequences can be found in the array DNA melting data of Ke et al. (doi:10.1101/2024.01.08.574731).

As for TGCTAGAAATAGCA (((((....))))), the folding enthalpy in data set [1] is -14.6 kcal/mol. For the same sequence, the Tm in data set [2] came out at 41.2 °C.
Regarding GTTCGTGGAAACACGAGC (.(((((....))))).), in data set [1], the folding enthalpy is -21.5 kcal/mol. Further, in data set [2], the Tm amounted to 52.7 °C.
For GCGTCGGGAAACCGATGC ((.((((....)))).)) the same measures were -34 kcal/mol and 65 °C.
The corresponding values for GCTTCTCGAAAGAGAGC (((.(((....)))))) are -22 kcal/mol and 49.4 °C.
The corresponding values for GCTGTGCGAAAGCAATGC ((..(((....)))..)) are -19.1 kcal/mol and 42.8 °C.
Regarding GCCCTACCGAAAGGTGGC (((..(((....)))))), the folding enthalpy in data set [1] is -20.8 kcal/mol. Also, in data set [2], the Tm turned out to be 49 °C.
For GCCTGGCGAAAGCTATGC ((.(.((....)).).)) the same measures were -12.5 kcal/mol and 37.5 °C.
For GTATACGGAAACGTATGC (.(((((....))))).), the folding enthalpy in data set [1] was -24.5 kcal/mol. Also, the Tm in data set [2] amounted to 46.4 °C.
For GAAGTCCGAAAGGAATTC (((.(((....))).))) the same measures were -30.9 kcal/mol and 50.1 °C.
For GCTTCGGAAACGAAGC ((((((....)))))) the same measures were -36.3 kcal/mol and 67.8 °C.
The corresponding values for GACATGCCGAAAGGCGTC (((..(((....)))))) are -11.1 kcal/mol and 41.2 °C.
As for GGGAACGGAAACGTTTCC ((.((((....)))).)), the folding enthalpy in data set [1] was -35.2 kcal/mol. The Tm in data set [2] is 53.7 °C.
For GAGTAGAAATACTC (((((....))))) the same measures were -16.7 kcal/mol and 36.5 °C.
For GGGTGCTCGAAAGAGCCC (((..(((....)))))) the same measures were -17.7 kcal/mol and 52.6 °C.
The corresponding values for GGCGGAGGAAACCCCACC ((.((.(....).)).)) are -20.2 kcal/mol and 29.6 °C.
As to GCCTTGCGAAAGCGCGGC (((..((....))..))), in data set [1], the folding enthalpy was -18 kcal/mol. Besides, the Tm in data set [2] was determined as 57.1 °C.
The corresponding values for GGACTGGGAAACCAGTTC (.(((((....))))).) are -28.6 kcal/mol and 50.6 °C.
On to GATCTGGGCGCAGATC ((((((....)))))), for which the folding enthalpy in data set [1] was -37.7 kcal/mol. In data set [2], the Tm is 53.5 °C.
For GCAATCGAAAGATGCTGC ((((((....)))..))) the same measures were -28.2 kcal/mol and 51.1 °C.
For GGTTTTGCGAAAGCAACC (((..(((....)))))) the same measures were -11.9 kcal/mol and 30.2 °C.
Consider GATCGCGAAAGCGGATC ((((((....))).))), for which the folding enthalpy in data set [1] is -16.4 kcal/mol. In data set [2], the Tm stood at 57 °C.
For GCATGTGGAAACATGTGC (((..((....))..))) the same measures were -31.6 kcal/mol and 49.6 °C.
In the case of GAGGCACGAAAGTGCTC (((.(((....)))))), the folding enthalpy in data set [1] is -9.34 kcal/mol. In data set [2], the Tm was 45.9 °C.
For GGTGTCGAAAGACCAACC ((((((....)))..))) the same measures were -15.3 kcal/mol and 37.5 °C.
The corresponding values for GCAAGCCGAAAGGCATGC (((.(((....))).))) are -24.9 kcal/mol and 64 °C.
GCTATGCGAAAGCCGAGC (((..((....))..))): in data set [1], the folding enthalpy is -19 kcal/mol. Besides, in data set [2], the Tm is 39.4 °C.
For GTATGCGAAAGCATTTAC ((((((....)))..))) the same measures were -8.67 kcal/mol and 30.6 °C.
For GCGCTCGGAAACGGGTGC ((.(.((....)).).)) the same measures were -53.1 kcal/mol and 51.6 °C.
For GATCTCGCCCGAGATC ((((((....)))))) the same measures were -39.2 kcal/mol and 56.2 °C.
For GCAAAGCGAAAGCTGTGC (((.(((....))).))), the folding enthalpy in data set [1] was -41.6 kcal/mol. For the same sequence, in data set [2], the Tm was 54.4 °C.
Take GAAGCCCGAAAGGGATTC (((.(((....))).))): in data set [1], the folding enthalpy was -42.4 kcal/mol. Besides, the Tm in data set [2] was 61.4 °C.
For GATCTTGAGCAAGATC ((((((....)))))), the folding enthalpy in data set [1] is -33.5 kcal/mol. The Tm in data set [2] was 44.4 °C.
The corresponding values for GACCACGAAAGTGGGTC ((((((....))).))) are -13.7 kcal/mol and 60.1 °C.
The corresponding values for GATCTCTATAGAGATC ((((((....)))))) are -38.7 kcal/mol and 55 °C.
Turning to GATCGTATACACGATC ((((((....)))))), in data set [1], the folding enthalpy is -38.4 kcal/mol. Besides, the Tm in data set [2] amounted to 53.9 °C.
The corresponding values for GCTGACGAAAGTCACAGC ((((((....)))..))) are -15.4 kcal/mol and 45.3 °C.
As for GCCACACCGAAAGGTGGC (((..(((....)))))), in data set [1], the folding enthalpy is -12.3 kcal/mol. For the same sequence, the Tm in data set [2] worked out at 55.6 °C.
For GACCTGGGAAACTGGGTC ((((..(....)..)))) the same measures were -25 kcal/mol and 44.4 °C.
Consider TTCCGGAAACGGAA (((((....))))), for which, in data set [1], the folding enthalpy is -18.6 kcal/mol. In addition, the Tm in data set [2] is 48.7 °C.
The corresponding values for CACGGGAAACCGTG (((((....))))) are -30.9 kcal/mol and 58.8 °C.
For GCGACTGGAAACAGCCGC (((.(((....))).))) the same measures were -51.9 kcal/mol and 56.2 °C.
For GCTACGCGAAAGCGCTGC ((..(((....)))..)) the same measures were -15.2 kcal/mol and 43.5 °C.
GTCCACGGAAACGTGAAC ((.((((....)))).)): the folding enthalpy in data set [1] is -18.1 kcal/mol. For the same sequence, the Tm in data set [2] turned out to be 45.5 °C.
The corresponding values for GATCGGGTTCCCGATC ((((((....)))))) are -42.5 kcal/mol and 62.8 °C.
For GCGGACGACCGC ((((....)))) the same measures were -24.6 kcal/mol and 53.8 °C.
For GCGCACGAAAGTGACCGC ((((((....)))..))) the same measures were -21.9 kcal/mol and 48.4 °C.
GATTCGAAAGAATC (((((....))))): the folding enthalpy in data set [1] was -29.7 kcal/mol. In addition, in data set [2], the Tm turned out to be 51.5 °C.
With GACGGGGCGAAAGCCGTC (((..(((....)))))), the folding enthalpy in data set [1] was -15.6 kcal/mol. In addition, the Tm in data set [2] was 55.2 °C.
For GCGATGGGTCGC ((((....)))) the same measures were -23.4 kcal/mol and 54.4 °C.
The corresponding values for GCCGGAGGAAACCCCAGC ((.((.(....).)).)) are -6.86 kcal/mol and 16.8 °C.
The corresponding values for CGTAAGCGGAAACGCACG (((..(((....)))))) are -22.6 kcal/mol and 41.8 °C.
With GCGATGCGAAAGCAGTGC ((..(((....)))..)), the folding enthalpy in data set [1] was -22.7 kcal/mol. The Tm in data set [2] amounted to 58.3 °C.
For GAATGGGGAAACCTATTC ((((.((....)).)))), the folding enthalpy in data set [1] was -31.6 kcal/mol. Besides, in data set [2], the Tm is 37.9 °C.
The corresponding values for GCAGTCCGAAAGGATTGC (((.(((....))).))) are -46.3 kcal/mol and 60.2 °C.
On to GTCGCGTCGAAAGACGAC (((..(((....)))))), for which the folding enthalpy in data set [1] was -8.6 kcal/mol. In addition, the Tm in data set [2] came to 35.5 °C.
For GAAGGCGAAAGCCCTTC ((((((....))).))) the same measures were -15.3 kcal/mol and 52.1 °C.
Turning to GCTTCAGGAAACTGGAGC (((.(((....))).))), the folding enthalpy in data set [1] is -38.5 kcal/mol. Also, the Tm in data set [2] is 49.9 °C.
For GCGCTTGGAAACAGGCGC ((((.((....)).)))) the same measures were -40.6 kcal/mol and 61.7 °C.
For GATCCCTGTCGGGATC ((((((....)))))) the same measures were -35 kcal/mol and 60 °C.
The corresponding values for GAACACGCGAAAGCGTTC (((..(((....)))))) are -8.07 kcal/mol and 27.9 °C.
For the sequence GATCTAGTTGTAGATC ((((((....)))))), the folding enthalpy in data set [1] was -28.2 kcal/mol. Besides, the Tm in data set [2] amounted to 41.2 °C.
The corresponding values for GCGTTAACACGC ((((....)))) are -20.1 kcal/mol and 49.1 °C.
For GCCAAGCGAAAGCTATGC ((..(((....)))..)) the same measures were -13.2 kcal/mol and 33.9 °C.
For GATTCCGGAAACGAAATC ((((.((....)).)))) the same measures were -31.6 kcal/mol and 34.3 °C.
GCGTAGCGAAAGCTTCGC (((.(((....))).))): the folding enthalpy in data set [1] is -36.2 kcal/mol. The Tm in data set [2] was found to be 55 °C.
For GATCCGGGACGGATC ((((((...)))))) the same measures were -37.1 kcal/mol and 68.9 °C.
For GACCAGCGAAAGCTGTC (((.(((....)))))), in data set [1], the folding enthalpy was -11.3 kcal/mol. Further, the Tm in data set [2] was 45 °C.
GACATTGGAAACGATGTC (((((.(....).))))): the folding enthalpy in data set [1] was -36.1 kcal/mol. In data set [2], the Tm turned out to be 46.7 °C.
With CAGGAGAAATCCTG (((((....))))), in data set [1], the folding enthalpy is -19.7 kcal/mol. For the same sequence, the Tm in data set [2] came to 43.7 °C.
For GGCACCCGAAAGGGGCC (((.(((....)))))) the same measures were -20.9 kcal/mol and 67.1 °C.
The corresponding values for GAGGTTGGAAACAACCTC (((((((....))))))) are -43.3 kcal/mol and 65.8 °C.
Consider GAAGGTGGAAACGTCTTC ((((..(....)..)))), for which, in data set [1], the folding enthalpy was -33 kcal/mol. Further, in data set [2], the Tm was 36.2 °C.
For GCATACGGAAACGTATAC (.(((((....))))).) the same measures were -16.9 kcal/mol and 34.9 °C.
Take GTATTGCGAAAGCATTAC (((.(((....))).))): the folding enthalpy in data set [1] was -23.7 kcal/mol. The Tm in data set [2] was 44.9 °C.
